For test [1], the target named is T1, Vascular endothelial growth factor receptor 2 (Homo sapiens, UniProt P35968). Put plainly: Inhibition of VEGFR2 by HTRF assay in presence of 2 uM ATP. The method in brief: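 HTRF kinase assay with KDR enzyme (3–4 ng) and biotinylated pGAT substrate. ATP added to start, 45 min at RT. Stopped with EDTA/KF buffer plus Eu-cryptate anti-phosphotyrosine antibody, 2 h RT, then HTRF read. IC50 from 10-point log concentration curves, mean of at least two duplicate runs.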
(Time-resolved FRET reads energy transfer from a long-lived donor to a nearby acceptor.)

For test [2], the target named is Vascular endothelial growth factor receptor 1 (Homo sapiens, UniProt P17948). Description: Inhibition of VEGFR1 by HTRF assay.
Test [3] concerns the target T1, Vascular endothelial growth factor receptor 2. Put plainly: Inhibition of VEGF-induced phosphorylation of VEGFR2 by cell-based ELISA. (ELISA stands for enzyme-linked immunosorbent assay.)
Test [4] shares this target. Put plainly: Binding affinity to VEGFR2 at IC50 in presence of ATP. The method in brief: (§1)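 ATP competition assay with VEGFR-2. Five concentrations of ³²P ATP across 0-100 µM, each incubated with enzyme for 45 min at RT. Inhibitor was absent or present at two fixed levels.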
The target is the same in test [5]. Description: Binding affinity to VEGFR2 at IC90 in presence of ATP. In outline: as §1
The target in test [6] is Insulin-like growth factor 1 receptor (Homo sapiens) (UniProt P08069). Put plainly: Inhibition of IGF1R at 10 uM.
Test [7] deals with Insulin receptor (Homo sapiens) (UniProt P06213). Description: Inhibition of IR at 10 uM.
Test [8] addresses Fibroblast growth factor receptor 1 (Homo sapiens) (UniProt P11362). Description: Inhibition of FGFR1 at 10 uM.
In test [9] the target is Receptor-type tyrosine-protein kinase FLT3 (Homo sapiens) (UniProt P36888). Description: Inhibition of Flt3 at 10 uM.
The target in test [10] is Epidermal growth factor receptor (Homo sapiens) (UniProt P00533). Put plainly: Inhibition of EGFR at 10 uM.
In test [11] the target is Receptor tyrosine-protein kinase erbB-2 (Homo sapiens) (UniProt P04626). Description: Inhibition of ErbB2 at 10 uM.
The target of test [12] is Hepatocyte growth factor receptor (Homo sapiens) (UniProt P08581). Put plainly: Inhibition of c-Met at 10 uM.
Test [13] addresses Macrophage-stimulating protein receptor (Homo sapiens) (UniProt Q04912). Description: Inhibition of Ron at 10 uM.
Test [14] can be described thus: Inhibition of PKA at 10 uM.
The target in test [15] is Glycogen synthase kinase-3 beta (Homo sapiens) (UniProt P49841). Description: Inhibition of GSK3-beta at 10 uM.
The target in test [16] is Bcr/Abl fusion protein (Homo sapiens) (UniProt P00519+P11274). Description: Inhibition of Bcr-Abl at 10 uM. Format: protein assay.
Test [17] in a line: Inhibition of Bcr-Abl T315 mutant at 10 uM.
Test [18] addresses Cyclin-dependent kinase 1 (Homo sapiens) (UniProt P06493). Description: Inhibition of Cdk1 at 10 uM.
Test [19] has as its target Cyclin-dependent kinase 2 (Homo sapiens) (UniProt P24941). Put plainly: Inhibition of Cdk2 at 10 uM.
Test [20] has as its target Proto-oncogene tyrosine-protein kinase Src (Homo sapiens) (UniProt P12931). Description: Inhibition of Src at 10 uM.
Test [21] deals with T2, Aurora kinase A (Homo sapiens) (UniProt O14965).
T2 sequence (whole entry): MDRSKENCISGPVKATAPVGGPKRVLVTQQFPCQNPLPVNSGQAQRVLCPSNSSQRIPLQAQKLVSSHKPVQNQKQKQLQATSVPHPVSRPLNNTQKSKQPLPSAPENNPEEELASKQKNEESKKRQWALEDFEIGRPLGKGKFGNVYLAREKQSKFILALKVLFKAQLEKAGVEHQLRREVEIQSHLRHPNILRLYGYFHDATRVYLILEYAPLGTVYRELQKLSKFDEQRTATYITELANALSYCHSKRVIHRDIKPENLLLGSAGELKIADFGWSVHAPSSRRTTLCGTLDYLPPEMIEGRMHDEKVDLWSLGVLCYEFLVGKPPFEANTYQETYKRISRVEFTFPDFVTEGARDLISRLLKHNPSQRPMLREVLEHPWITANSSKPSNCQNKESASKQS
Put plainly: Inhibition of Aurora A at 10 uM.

Test [22] deals with Aurora kinase B (Homo sapiens) (UniProt Q96GD4). Description: Inhibition of Aurora B at 10 uM.
The target of test [23] is Serine/threonine-protein kinase PLK1 (Homo sapiens) (UniProt P53350). Description: Inhibition of Plk1 at 10 uM.

Bounds are passed on as bounds.

The term IC50 denotes the concentration that gives 50% inhibition. The term Ki denotes the equilibrium dissociation constant of an inhibitor or competing ligand from its target. For orientation: inhibition means the change of the read-out against control, counted positive when it falls.

Aurora kinase B (Homo sapiens), sequence (Q96GD4 whole entry): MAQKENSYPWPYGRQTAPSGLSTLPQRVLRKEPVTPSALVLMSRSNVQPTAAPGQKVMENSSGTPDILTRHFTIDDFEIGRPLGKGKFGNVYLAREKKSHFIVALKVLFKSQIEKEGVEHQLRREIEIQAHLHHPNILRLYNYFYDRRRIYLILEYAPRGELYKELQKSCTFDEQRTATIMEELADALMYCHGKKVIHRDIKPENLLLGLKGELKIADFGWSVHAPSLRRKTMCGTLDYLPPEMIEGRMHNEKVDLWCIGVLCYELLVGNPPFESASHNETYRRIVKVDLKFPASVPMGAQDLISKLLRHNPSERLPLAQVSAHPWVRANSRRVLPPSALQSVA
Receptor-type tyrosine-protein kinase FLT3 (Homo sapiens), sequence (P36888 whole entry): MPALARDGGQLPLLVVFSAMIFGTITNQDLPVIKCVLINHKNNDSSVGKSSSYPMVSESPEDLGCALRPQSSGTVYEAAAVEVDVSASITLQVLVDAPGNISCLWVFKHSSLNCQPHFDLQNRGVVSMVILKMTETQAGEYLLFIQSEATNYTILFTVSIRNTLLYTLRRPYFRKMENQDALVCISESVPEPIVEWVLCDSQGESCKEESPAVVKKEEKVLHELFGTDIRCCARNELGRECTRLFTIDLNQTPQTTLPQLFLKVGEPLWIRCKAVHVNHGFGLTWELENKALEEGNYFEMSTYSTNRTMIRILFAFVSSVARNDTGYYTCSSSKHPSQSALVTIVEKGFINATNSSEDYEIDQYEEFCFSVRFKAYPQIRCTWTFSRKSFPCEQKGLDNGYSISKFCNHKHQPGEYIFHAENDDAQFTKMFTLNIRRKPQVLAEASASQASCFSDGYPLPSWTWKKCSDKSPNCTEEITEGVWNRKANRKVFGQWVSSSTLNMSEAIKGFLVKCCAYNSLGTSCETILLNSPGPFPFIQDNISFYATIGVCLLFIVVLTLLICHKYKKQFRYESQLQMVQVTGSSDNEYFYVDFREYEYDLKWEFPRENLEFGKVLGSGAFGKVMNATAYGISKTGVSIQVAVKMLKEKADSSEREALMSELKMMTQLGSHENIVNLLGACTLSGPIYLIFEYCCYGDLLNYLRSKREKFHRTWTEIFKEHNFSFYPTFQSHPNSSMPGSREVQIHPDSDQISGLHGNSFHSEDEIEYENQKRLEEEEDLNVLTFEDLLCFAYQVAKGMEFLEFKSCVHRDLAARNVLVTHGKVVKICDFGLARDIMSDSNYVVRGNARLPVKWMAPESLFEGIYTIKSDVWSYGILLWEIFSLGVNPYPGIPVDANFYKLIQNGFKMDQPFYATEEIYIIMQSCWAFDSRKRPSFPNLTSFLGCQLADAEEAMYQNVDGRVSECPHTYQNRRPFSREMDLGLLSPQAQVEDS
Fibroblast growth factor receptor 1 (Homo sapiens), sequence (P11362 22-822 limits assumed): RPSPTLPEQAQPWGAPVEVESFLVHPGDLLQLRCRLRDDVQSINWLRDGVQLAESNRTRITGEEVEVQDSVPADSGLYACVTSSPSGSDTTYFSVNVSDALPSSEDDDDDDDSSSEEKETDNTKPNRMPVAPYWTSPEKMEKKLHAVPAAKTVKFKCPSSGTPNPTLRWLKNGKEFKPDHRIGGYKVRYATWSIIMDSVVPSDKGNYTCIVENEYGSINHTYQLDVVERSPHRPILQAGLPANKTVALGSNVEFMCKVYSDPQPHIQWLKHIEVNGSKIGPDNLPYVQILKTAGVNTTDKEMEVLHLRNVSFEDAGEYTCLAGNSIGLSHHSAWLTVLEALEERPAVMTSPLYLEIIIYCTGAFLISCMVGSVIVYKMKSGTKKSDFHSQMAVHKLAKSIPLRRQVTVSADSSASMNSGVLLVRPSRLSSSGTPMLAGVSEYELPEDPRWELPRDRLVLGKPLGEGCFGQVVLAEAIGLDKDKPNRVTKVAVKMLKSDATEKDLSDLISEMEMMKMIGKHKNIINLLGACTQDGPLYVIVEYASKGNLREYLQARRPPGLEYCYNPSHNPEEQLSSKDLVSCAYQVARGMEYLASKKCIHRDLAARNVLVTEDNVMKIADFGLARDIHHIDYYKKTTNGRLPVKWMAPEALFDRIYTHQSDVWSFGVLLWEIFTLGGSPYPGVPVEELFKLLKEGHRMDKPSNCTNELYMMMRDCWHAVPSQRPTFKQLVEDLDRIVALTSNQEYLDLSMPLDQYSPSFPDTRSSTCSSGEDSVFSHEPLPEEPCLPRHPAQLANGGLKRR
Cyclin-dependent kinase 1 (Homo sapiens), sequence (P06493 whole entry, looked up): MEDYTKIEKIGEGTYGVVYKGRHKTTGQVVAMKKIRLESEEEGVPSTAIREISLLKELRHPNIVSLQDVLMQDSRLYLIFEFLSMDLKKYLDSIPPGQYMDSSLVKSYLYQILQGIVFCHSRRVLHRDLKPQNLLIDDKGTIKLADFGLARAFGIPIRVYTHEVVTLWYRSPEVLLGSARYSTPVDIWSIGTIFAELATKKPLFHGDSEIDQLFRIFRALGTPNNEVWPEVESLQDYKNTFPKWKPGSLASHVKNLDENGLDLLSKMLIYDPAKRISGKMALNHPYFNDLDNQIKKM
Vascular endothelial growth factor receptor 1, sequence (P17948 whole entry): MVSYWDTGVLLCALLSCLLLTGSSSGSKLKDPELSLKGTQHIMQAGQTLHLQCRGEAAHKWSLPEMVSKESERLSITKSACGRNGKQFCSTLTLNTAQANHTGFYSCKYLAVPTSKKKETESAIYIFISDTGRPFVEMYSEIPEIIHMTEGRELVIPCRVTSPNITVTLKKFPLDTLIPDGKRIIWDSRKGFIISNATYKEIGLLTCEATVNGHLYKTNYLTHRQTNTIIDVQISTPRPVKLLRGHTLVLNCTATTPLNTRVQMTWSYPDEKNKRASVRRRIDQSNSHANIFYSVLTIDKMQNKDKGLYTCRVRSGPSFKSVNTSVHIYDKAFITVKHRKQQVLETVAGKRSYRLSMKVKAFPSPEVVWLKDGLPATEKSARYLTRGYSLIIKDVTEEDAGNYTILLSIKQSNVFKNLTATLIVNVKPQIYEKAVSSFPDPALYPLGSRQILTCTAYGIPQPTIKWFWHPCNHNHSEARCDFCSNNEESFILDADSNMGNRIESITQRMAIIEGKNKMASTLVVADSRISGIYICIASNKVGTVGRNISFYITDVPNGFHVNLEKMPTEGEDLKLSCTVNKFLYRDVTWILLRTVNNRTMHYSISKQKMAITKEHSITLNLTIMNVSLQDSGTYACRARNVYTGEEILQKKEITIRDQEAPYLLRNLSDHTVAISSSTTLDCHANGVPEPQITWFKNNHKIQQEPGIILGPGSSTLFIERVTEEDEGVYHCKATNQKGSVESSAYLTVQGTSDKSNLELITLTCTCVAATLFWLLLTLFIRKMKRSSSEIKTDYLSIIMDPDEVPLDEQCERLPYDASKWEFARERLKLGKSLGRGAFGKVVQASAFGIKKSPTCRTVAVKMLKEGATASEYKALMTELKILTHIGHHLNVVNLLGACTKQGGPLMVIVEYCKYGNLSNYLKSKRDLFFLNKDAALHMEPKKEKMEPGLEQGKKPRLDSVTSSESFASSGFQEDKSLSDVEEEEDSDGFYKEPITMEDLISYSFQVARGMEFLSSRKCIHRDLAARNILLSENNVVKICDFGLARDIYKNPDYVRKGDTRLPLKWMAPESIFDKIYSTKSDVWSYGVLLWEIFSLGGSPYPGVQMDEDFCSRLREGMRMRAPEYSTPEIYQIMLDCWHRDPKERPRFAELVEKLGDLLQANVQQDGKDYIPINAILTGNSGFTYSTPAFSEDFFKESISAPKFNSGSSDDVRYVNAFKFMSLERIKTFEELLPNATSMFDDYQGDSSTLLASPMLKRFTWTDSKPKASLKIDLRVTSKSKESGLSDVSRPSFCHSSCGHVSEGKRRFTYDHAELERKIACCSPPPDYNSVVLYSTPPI
Receptor tyrosine-protein kinase erbB-2 (Homo sapiens), sequence (P04626 whole entry): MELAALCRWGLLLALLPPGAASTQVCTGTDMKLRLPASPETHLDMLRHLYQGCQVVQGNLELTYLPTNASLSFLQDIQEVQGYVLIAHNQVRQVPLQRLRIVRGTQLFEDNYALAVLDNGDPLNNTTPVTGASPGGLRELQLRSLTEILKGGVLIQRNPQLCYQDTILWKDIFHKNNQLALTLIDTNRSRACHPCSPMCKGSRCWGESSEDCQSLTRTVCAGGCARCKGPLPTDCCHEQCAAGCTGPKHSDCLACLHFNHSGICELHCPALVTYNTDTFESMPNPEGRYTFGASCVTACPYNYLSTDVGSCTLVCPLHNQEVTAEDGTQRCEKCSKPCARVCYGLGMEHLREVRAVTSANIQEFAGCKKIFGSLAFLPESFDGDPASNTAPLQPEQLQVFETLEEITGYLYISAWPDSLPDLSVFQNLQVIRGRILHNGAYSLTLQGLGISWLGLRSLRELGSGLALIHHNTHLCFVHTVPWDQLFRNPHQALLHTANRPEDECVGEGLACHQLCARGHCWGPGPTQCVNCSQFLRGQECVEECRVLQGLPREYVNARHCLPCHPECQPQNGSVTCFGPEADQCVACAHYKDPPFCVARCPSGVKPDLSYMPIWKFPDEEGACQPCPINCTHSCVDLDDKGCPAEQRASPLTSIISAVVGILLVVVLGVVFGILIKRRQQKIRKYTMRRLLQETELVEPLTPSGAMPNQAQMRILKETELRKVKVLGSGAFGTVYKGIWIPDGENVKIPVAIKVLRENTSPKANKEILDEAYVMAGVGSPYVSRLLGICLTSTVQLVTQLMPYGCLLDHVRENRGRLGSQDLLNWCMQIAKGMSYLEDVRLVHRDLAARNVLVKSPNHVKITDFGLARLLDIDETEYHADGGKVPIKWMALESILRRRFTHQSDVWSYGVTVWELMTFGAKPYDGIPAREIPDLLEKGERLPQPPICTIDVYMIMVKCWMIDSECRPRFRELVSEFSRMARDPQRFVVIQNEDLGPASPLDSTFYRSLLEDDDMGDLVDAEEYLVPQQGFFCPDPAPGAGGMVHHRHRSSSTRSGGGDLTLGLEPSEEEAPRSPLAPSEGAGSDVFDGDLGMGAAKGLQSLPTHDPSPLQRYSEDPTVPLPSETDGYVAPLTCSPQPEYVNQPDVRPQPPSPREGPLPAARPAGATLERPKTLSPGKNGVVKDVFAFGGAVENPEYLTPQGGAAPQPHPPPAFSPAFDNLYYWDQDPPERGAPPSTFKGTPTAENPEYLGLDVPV

In the case of `FC(F)(F)c1cccc(-n2cc(-c3ccccc3NCc3ccncc3)nn2)c1`, the figures for the IC50 in test [1], in [2] and in test [3] were 51 nM, 66 nM and 96 nM, respectively. Also, the Ki in test [4] was 90 nM; in test [5] it was 80 nM. Further, the inhibition in test [6], in [7], in test [8], in test [9], in [10] and in test [11] was below 30% each time. Also, the inhibition in [12], in test [13], in test [14], in test [15], in test [16] and in test [17] was below 30% in each case. In addition, the inhibition in [18], in test [19], in test [20], in test [21], in test [22] and in test [23] was below 30% throughout.

With `CC(C)c1cccc(-n2cc(-c3ccccc3NCc3ccncc3)nn2)c1`, the figures for the half-maximal inhibitory concentration (IC50) in test [1], in test [2] and in test [3] were 110 nM, 130 nM and 150 nM, respectively. The inhibitory constant (Ki) came to 160 nM in test [4] and 140 nM in [5]. For the same compound, the inhibition in test [6], in [7], in test [8], in test [9], in test [10] and in [11] was below 30% throughout. For the same compound, the inhibition in test [12], in [13], in test [14], in test [15], in test [16] and in test [17] was below 30% each time. The inhibition in test [18], in [19], in test [20], in [21], in [22] and in [23] was below 30% each time.

As to `Clc1cccc(-n2cc(-c3ccccc3NCc3ccncc3)nn2)c1`, the figures for the half-inhibitory concentration (IC50) in test [1], in test [2] and in test [3] were 87 nM, 130 nM and 160 nM, respectively. For the same compound, the inhibitory constant (Ki) came to 120 nM in [4] and 110 nM in test [5]. Further, the inhibition in test [6], in test [7], in test [8], in test [9], in test [10] and in test [11] was below 30% each time. In addition, the inhibition in test [12], in test [13], in test [14], in test [15], in [16] and in test [17] was below 30% throughout. Moreover, the inhibition in test [18], in test [19], in test [20], in [21], in test [22] and in test [23] was below 30% in each case.

Take `FC(F)(F)Oc1cccc(-n2cc(-c3ccccc3NCc3ccncc3)nn2)c1`: the IC50 came to 66 nM in test [1], 72 nM in [2] and 85 nM in test [3]. Besides, the inhibition in test [6], in [7], in test [8], in test [9], in test [10] and in [11] was below 30% in each case. In addition, the inhibition in [12], in test [13], in [14], in test [15], in test [16] and in test [17] was below 30% in each case. The inhibition in test [18], in [19], in test [20], in test [21], in test [22] and in test [23] was below 30% throughout.

As for `Clc1cccc(-n2cc(-c3ccccc3NCc3c[nH]cn3)nn2)c1`, the concentration for half-maximal inhibition (IC50) in [1], in test [2] and in [3] was above 10000 nM in each case. Also, the inhibition in test [6], in [7], in test [8], in test [9], in test [10] and in test [11] was below 30% throughout. The inhibition in test [12], in test [13], in [14], in test [15], in [16] and in test [17] was below 30% throughout. The inhibition in [18], in test [19], in [20], in test [21], in test [22] and in test [23] was below 30% each time.

Turning to `FC(F)(F)c1cccc(-n2cc(-c3ccccc3NCc3ccnc4ccccc34)nn2)c1`, the IC50 in test [1] came to 160 nM; in [2], 210 nM; in [3] it was 310 nM. The inhibition in test [6], in [7], in test [8], in [9], in test [10] and in test [11] was below 30% throughout. Moreover, the inhibition in test [12], in [13], in [14], in [15], in [16] and in [17] was below 30% in each case. The inhibition in test [18], in [19], in [20], in test [21], in [22] and in [23] was below 30% throughout.

Source of the values: ChEMBL document CHEMBL1153264, “(1,2,3-Triazol-4-yl)benzenamines: synthesis and activity against VEGF receptors 1 and 2” (Bioorg Med Chem Lett, 2009).
